Test results from ChEMBL document CHEMBL1806370, “Development of novel naphthalimide derivatives and their evaluation as potential melanoma therapeutics” (Eur J Med Chem, 2011).

Assays:
[1] = tested on: A375-S2; assay: Cytotoxicity against human A375-S2 cells assessed as decrease in cell viability after 24 hrs by MTS assay; format: functional, cell-based
Outline: (§1)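 Cells in DMEM with 10% FBS at 37 °C and 5% CO2 were plated at 5×10^3 per well and grown 24 h. They were then exposed 24 or 72 h to 0.5, 1, 5, 10, 25 and 50 µM, with final DMSO 0.5% and DMSO controls. MTS/PMS was added for 4 h at 37 °C. A492 was read with the medium blank subtracted and expressed as % of control. IC50 was taken from three independent experiments (mean ± S.E.).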

[2] = Cytotoxicity against human 1205 Lu cells after 24 hrs by MTS assay; format: functional, cell-based; outline: as §1
[3] = tested on: UACC-903; assay: Induction of apoptosis in human UACC-903 cells assessed as late apoptotic cells at 5 uM after 24 hrs using annexin-V-PE/7-AAD double staining by flow cytometry; format: functional
Outline: (§2)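 UACC 903 cells were exposed 24 h at 37 °C to 1, 5 or 25 µM, with DMSO as control. Cells were harvested, washed twice in cold PBS and resuspended at 1×10^6 cells/mL in binding buffer. They were stained with 7-AAD plus PE Annexin V for 20 min at room temperature in the dark and run by flow cytometry within 1 h. Gating: double-negative live, 7-AAD+ dead, Annexin V+/7-AAD− early apoptotic. Three separate experiments.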

[4] = tested on: UACC-903; assay: Induction of apoptosis in human UACC-903 cells assessed as late apoptotic cells at 1 uM after 24 hrs using annexin-V-PE/7-AAD double staining by flow cytometry; format: functional; outline: as §2
[5] = tested on: Mus musculus; assay: Systemic toxicity in Swiss Webster mouse assessed as weight loss at 10 mg/kg, ip administered every day for 28 days; format: organism-based; parameters: dose 10 mg/kg, route intraperitoneal; conditions: in vivo, 672 h
Outline: (§3)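 Swiss Webster mice, n = 4 per group, dosed i.p. once daily for 28 days at 5, 7.5, 10 or 15 mg/kg body weight. Body weight recorded twice per week; deaths noted over the dosing period.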

[6] = Cytotoxicity against human 1205 Lu cells after 72 hrs by MTS assay; format: functional, cell-based; outline: as §1
[7] = tested on: UACC-903; assay: Induction of apoptosis in human UACC-903 cells assessed as viable cells at 5 uM after 24 hrs using annexin-V-PE/7-AAD double staining by flow cytometry; format: functional; conditions: UACC-903, 24 h, read-out: Activity; outline: as §2
[8] = tested on: SK-MEL-37 (Homo sapiens); assay: Cytotoxicity against human SK-MEL-37 cells assessed as decrease in cell viability after 72 hrs by MTS assay
[9] = Cytotoxicity against human A375-S2 cells after 24 hrs by MTS assay; format: functional, cell-based; conditions: A375-S2, 24 h; outline: as §1
[10] = tested on: UACC-903; assay: Induction of apoptosis in human UACC-903 cells assessed as early apoptotic cells at 25 uM after 24 hrs using annexin-V-PE/7-AAD double staining by flow cytometry; format: functional; outline: as §2
[11] = tested on: UACC-903; assay: Induction of apoptosis in human UACC-903 cells assessed as early apoptotic cells at 5 uM after 24 hrs using annexin-V-PE/7-AAD double staining by flow cytometry; format: functional; outline: as §2
[12] = tested on: UACC-903; assay: Cytotoxicity against human UACC-903 cells after 72 hrs by MTS assay; format: functional, cell-based; conditions: UACC-903, 72 h; outline: as §1
[13] = tested on: UACC-903; assay: Induction of apoptosis in human UACC-903 cells assessed as late apoptotic cells at 25 uM after 24 hrs using annexin-V-PE/7-AAD double staining by flow cytometry; format: functional; outline: as §2
[14] = tested on: UACC-903; assay: Cytotoxicity against human UACC-903 cells assessed as decrease in cell viability after 24 hrs by MTS assay; format: functional, cell-based; outline: as §1
[15] = tested on: Mus musculus; assay: Systemic toxicity in athymic Harlan Sprague-Dawley nude mouse xenografted with human UACC-903 cells assessed as mortality at 10 mg/kg, ip administered daily for 28 days; format: organism-based; parameters: dose 10 mg/kg, route intraperitoneal; conditions: in vivo, 672 h
[16] = tested on: UACC-903; assay: Induction of apoptosis in human UACC-903 cells assessed as non-viable cells at 5 uM after 24 hrs using annexin-V-PE/7-AAD double staining by flow cytometry; format: functional; outline: as §2
[17] = tested on: UACC-903; assay: Induction of apoptosis in human UACC-903 cells assessed as viable cells at 1 uM after 24 hrs using annexin-V-PE/7-AAD double staining by flow cytometry; format: functional; conditions: UACC-903, 24 h, read-out: Activity; outline: as §2
[18] = tested on: UACC-903; assay: Induction of apoptosis in human UACC-903 cells assessed as non-viable cells at 1 uM after 24 hrs using annexin-V-PE/7-AAD double staining by flow cytometry; format: functional; outline: as §2
[19] = Cytotoxicity against human SK-MEL-37 cells after 24 hrs by MTS assay; format: functional, cell-based; outline: as §1
[20] = tested on: UACC-903; assay: Induction of apoptosis in human UACC-903 cells assessed as early apoptotic cells at 1 uM after 24 hrs using annexin-V-PE/7-AAD double staining by flow cytometry; format: functional; outline: as §2
[21] = tested on: UACC-903; assay: Antitumor activity against human UACC-903 cells xenografted in athymic Harlan Sprague-Dawley nude mouse assessed as reduction in tumor growth at 9.5 to 10.6 mg/kg, ip administered thrice per week for 24 days measured after 21 days; format: functional; conditions: dose mg/kg 9.5-10.6; route intraperitoneal
Outline: (§4)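 Female athymic nude mice, 4–6 weeks old, received 5×10^6 UACC 903 cells s.c. in DMEM/10% FBS above both rib cages. After six days they were randomized at 5 mice/group, 2 tumors/mouse. Dosing was i.p. Mon/Wed/Fri, with one arm dosed daily; controls got DMSO vehicle. Tumor dimensions (calipers, mm³) and body weight were recorded three times weekly.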

[22] = tested on: UACC-903; assay: Cytotoxicity against human UACC-903 cells assessed as decrease in cell viability after 72 hrs by MTS assay; format: functional, cell-based; outline: as §1
[23] = tested on: 1205Lu; assay: Cytotoxicity against human 1205 Lu cells assessed as decrease in cell viability after 24 hrs by MTS assay; format: functional, cell-based; outline: as §1
[24] = tested on: Mus musculus; assay: Systemic toxicity in Swiss Webster mouse assessed as mortality at 15 mg/kg, ip administered every day for 28 days; format: organism-based; parameters: dose 15 mg/kg, route intraperitoneal; conditions: in vivo, 672 h; outline: as §3
[25] = Cytotoxicity against human SK-MEL-37 cells after 72 hrs by MTS assay; format: functional, cell-based; outline: as §1
[26] = tested on: UACC-903; assay: Induction of apoptosis in human UACC-903 cells assessed as increase in apoptotic cells after 24 hrs using annexin-V-PE/7-AAD double staining by flow cytometry; format: functional, cell-based; outline: as §2
[27] = tested on: A375-S2; assay: Cytotoxicity against human A375-S2 cells assessed as decrease in cell viability after 72 hrs by MTS assay; format: functional, cell-based; outline: as §1
[28] = tested on: SK-MEL-37 (Homo sapiens); assay: Cytotoxicity against human SK-MEL-37 cells assessed as decrease in cell viability after 24 hrs by MTS assay
[29] = Cytotoxicity against human A375-S2 cells after 72 hrs by MTS assay; format: functional, cell-based; conditions: A375-S2, 72 h; outline: as §1
[30] = tested on: Mus musculus; assay: Systemic toxicity in athymic Harlan Sprague-Dawley nude mouse xenografted with human UACC-903 cells assessed as reduction in body weight at 9.5 to 10.6 mg/kg, ip administered thrice a week for 24 days; format: organism-based; parameters: dose 9.5-10.6 mg/kg, route intraperitoneal; conditions: in vivo, 576 h; outline: as §4
[31] = tested on: Mus musculus; assay: Systemic toxicity in Swiss Webster mouse assessed as mortality at 10 mg/kg, ip administered every day for 28 days; format: organism-based; parameters: dose 10 mg/kg, route intraperitoneal; conditions: in vivo, 672 h; outline: as §3
[32] = tested on: 1205Lu; assay: Cytotoxicity against human 1205 Lu cells assessed as decrease in cell viability after 72 hrs by MTS assay; format: functional, cell-based; outline: as §1
[33] = tested on: UACC-903; assay: Induction of apoptosis in human UACC-903 cells assessed as viable cells at 25 uM after 24 hrs using annexin-V-PE/7-AAD double staining by flow cytometry; format: functional; conditions: UACC-903, 24 h, read-out: Activity; outline: as §2
[34] = tested on: Mus musculus; assay: Systemic toxicity in Swiss Webster mouse assessed as reduction in body weight at 10 mg/kg, ip administered daily for 28 days; parameters: scale not given: the % may be the effect or the level left; conditions: in vivo, 672 h
[35] = tested on: UACC-903; assay: Cytotoxicity against human UACC-903 cells after 24 hrs by MTS assay; format: functional, cell-based; conditions: UACC-903, 24 h; outline: as §1
[36] = tested on: UACC-903; assay: Induction of apoptosis in human UACC-903 cells assessed as non-viable cells at 25 uM after 24 hrs using annexin-V-PE/7-AAD double staining by flow cytometry; format: functional; outline: as §2

| Compound | Activity [1] | IC50 [2] | Activity [3] | Activity [4] | Activity [5] | IC50 [6] | viability at 5 µM [7] | Activity [8] | IC50 [9] | Activity [10] | Activity [11] | IC50 [12] | Activity [13] | Activity [14] | Activity [16] | viability at 1 µM [17] | Activity [18] | IC50 [19] | Activity [20] | growth inhibition (GI) [21] | also measured |
| --- | --- | --- | --- | --- | --- | --- | --- | --- | --- | --- | --- | --- | --- | --- | --- | --- | --- | --- | --- | --- | --- |
| N=C(N)SCCN1C(=O)c2cccc3cc([N+](=O)[O-])cc(c23)C1=O | Dose-dependent effect | 39.5 µM | 3.99% | 2.41% | Non-toxic | 16.4 µM | 70.4% | Dose-dependent effect | 18.4 µM | 40.2% | 25.1% | 6.95 µM | 12.3% | Dose-dependent effect | 0.43% | 76.9% | 0.56% | 23.4 µM | 20.1% | 20% | Activity [15]: Non-toxic; Activity [22]: Dose-dependent effect; Activity [23]: Dose-dependent effect; Activity [24]: Toxic; IC50 [25]: 15 µM; Activity [26]: Dose-dependent effect; Activity [27]: Dose-dependent effect; Activity [28]: Dose-dependent effect; IC50 [29]: 9.48 µM; Activity [30]: Non-toxic; Activity [31]: Non-toxic; Activity [32]: Dose-dependent effect; viability at 25 µM [33]: 47.2%; Activity [34]: 10%; IC50 [35]: 14.7 µM; Activity [36]: 0.32% |
| N=C(N)SCCN1C(=O)c2cccc3cccc(c23)C1=O | Dose-dependent effect | 22.4 µM | 2.41% | 1.04% | Non-toxic | 18.7 µM | 79.7% | Dose-dependent effect | 6.7 µM | 47.6% | 17.5% | 6.85 µM | 9.64% | Dose-dependent effect | 0.42% | 89.1% | 0.71% | 3.7 µM | 9.11% | 20% | Activity [22]: Dose-dependent effect; Activity [23]: Dose-dependent effect; Activity [24]: Toxic; IC50 [25]: 2.15 µM; Activity [26]: Dose-dependent effect; Activity [27]: Dose-dependent effect; Activity [28]: Dose-dependent effect; IC50 [29]: 3.78 µM; Activity [30]: Non-toxic; Activity [31]: Non-toxic; Activity [32]: Dose-dependent effect; viability at 25 µM [33]: 42.4%; IC50 [35]: 9.87 µM; Activity [36]: 0.43% |
